Results reported in ChEMBL document CHEMBL3232764, “Influence of the adamantyl moiety on the activity of biphenylacrylohydroxamic acid-based HDAC inhibitors” (Eur J Med Chem, 2014).

Legend:
[1] = system: HCT-116; assay: Antiproliferative activity against human HCT116 cells assessed as growth inhibition after 72 hrs; assay type: functional, cell-based; details: HCT-116, 72 h
Method in brief: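 Log-phase cells seeded in duplicate in 6-well plates; drug added 24 h after seeding. Cells harvested 72 h after drug exposure and counted with a cell counter. IC50 = drug concentration giving 50% reduction in cell number versus untreated control.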

[2] = biological target: Histone deacetylase 1 (Homo sapiens, UniProt Q13547); assay: Inhibition of human HDAC1 using fluorogenic tetrapeptide RHKKAc as substrate
[3] = biological target: Histone deacetylase 3 (Homo sapiens, UniProt O15379)
[4] = biological target: Histone deacetylase 5 (Homo sapiens, UniProt Q9UQL6); assay: Inhibition of human HDAC5 using fluorogenic tetrapeptide RHKKAc as substrate
[5] = biological target: T1, Protein deacetylase HDAC6 (Homo sapiens, UniProt Q9UBN7); assay: Inhibition of human HDAC6 using fluorogenic tetrapeptide RHKKAc as substrate
T1 sequence (Q9UBN7 whole entry): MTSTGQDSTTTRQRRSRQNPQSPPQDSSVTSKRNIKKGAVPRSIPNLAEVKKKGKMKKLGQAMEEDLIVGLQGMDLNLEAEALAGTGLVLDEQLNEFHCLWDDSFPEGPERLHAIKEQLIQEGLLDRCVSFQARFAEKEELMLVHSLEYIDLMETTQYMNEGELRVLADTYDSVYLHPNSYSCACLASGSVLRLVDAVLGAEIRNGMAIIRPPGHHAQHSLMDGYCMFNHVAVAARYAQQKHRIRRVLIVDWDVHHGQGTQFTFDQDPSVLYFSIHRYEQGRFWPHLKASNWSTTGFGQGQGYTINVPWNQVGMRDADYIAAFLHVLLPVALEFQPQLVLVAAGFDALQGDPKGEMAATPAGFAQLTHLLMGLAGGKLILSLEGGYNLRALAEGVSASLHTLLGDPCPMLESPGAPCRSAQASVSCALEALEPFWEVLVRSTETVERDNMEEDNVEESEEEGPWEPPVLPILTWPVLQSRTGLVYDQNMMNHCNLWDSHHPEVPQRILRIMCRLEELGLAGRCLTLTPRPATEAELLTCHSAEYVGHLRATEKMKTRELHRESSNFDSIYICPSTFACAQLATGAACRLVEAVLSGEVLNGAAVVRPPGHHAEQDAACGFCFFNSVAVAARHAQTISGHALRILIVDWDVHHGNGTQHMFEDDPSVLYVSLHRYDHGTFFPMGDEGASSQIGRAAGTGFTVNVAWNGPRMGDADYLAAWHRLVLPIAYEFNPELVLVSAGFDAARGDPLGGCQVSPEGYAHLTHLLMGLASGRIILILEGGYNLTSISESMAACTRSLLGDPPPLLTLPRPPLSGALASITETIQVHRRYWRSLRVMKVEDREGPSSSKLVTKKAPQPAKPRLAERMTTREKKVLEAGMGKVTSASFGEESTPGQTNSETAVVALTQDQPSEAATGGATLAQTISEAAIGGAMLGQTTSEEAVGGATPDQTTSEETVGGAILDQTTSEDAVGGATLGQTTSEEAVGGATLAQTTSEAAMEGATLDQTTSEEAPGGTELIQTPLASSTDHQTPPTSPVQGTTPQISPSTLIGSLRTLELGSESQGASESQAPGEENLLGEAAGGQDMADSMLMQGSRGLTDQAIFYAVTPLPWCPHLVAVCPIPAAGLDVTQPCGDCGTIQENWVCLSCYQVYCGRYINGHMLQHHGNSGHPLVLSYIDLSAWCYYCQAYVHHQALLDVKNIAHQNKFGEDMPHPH

[6] = biological target: T2, Histone deacetylase 8 (Homo sapiens, UniProt Q9BY41); assay: Inhibition of human HDAC8 using fluorogenic tetrapeptide RHKKAc as substrate
T2 sequence (Q9BY41 whole entry): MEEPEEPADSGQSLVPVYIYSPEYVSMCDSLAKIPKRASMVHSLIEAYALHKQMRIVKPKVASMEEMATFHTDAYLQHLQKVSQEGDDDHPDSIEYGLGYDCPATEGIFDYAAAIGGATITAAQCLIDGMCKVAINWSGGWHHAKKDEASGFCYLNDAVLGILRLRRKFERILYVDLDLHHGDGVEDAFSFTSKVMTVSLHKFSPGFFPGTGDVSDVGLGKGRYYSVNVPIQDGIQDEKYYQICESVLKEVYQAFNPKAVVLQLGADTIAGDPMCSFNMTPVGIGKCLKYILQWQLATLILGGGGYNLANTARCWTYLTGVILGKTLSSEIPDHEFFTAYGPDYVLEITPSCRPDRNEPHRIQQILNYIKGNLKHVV

[7] = biological target: Histone deacetylase 9 (Homo sapiens, UniProt Q9UKV0); assay: Inhibition of human HDAC9 using fluorogenic tetrapeptide RHKKAc as substrate
[8] = biological target: T3, Histone deacetylase 11 (Homo sapiens, UniProt Q96DB2); assay: Inhibition of human HDAC11 using fluorogenic tetrapeptide RHKKAc as substrate
T3 sequence (Q96DB2 whole entry): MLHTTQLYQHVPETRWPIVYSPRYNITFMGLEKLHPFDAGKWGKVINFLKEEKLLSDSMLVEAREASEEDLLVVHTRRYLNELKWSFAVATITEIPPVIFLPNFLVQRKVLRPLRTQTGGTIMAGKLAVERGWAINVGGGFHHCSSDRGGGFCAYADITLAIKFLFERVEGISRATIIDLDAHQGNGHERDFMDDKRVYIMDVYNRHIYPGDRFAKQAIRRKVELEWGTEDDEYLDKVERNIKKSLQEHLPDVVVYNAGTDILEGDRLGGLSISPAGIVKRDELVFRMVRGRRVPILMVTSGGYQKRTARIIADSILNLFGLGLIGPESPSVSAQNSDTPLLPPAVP

[9] = system: IGROV-1; assay: Induction of apoptosis in human IGROV1 cells at IC80 after 72 hrs by TUNEL and flow cytometry analysis (reference value: 4%); assay type: functional

Histone deacetylase 9, sequence (Q9UKV0 whole entry): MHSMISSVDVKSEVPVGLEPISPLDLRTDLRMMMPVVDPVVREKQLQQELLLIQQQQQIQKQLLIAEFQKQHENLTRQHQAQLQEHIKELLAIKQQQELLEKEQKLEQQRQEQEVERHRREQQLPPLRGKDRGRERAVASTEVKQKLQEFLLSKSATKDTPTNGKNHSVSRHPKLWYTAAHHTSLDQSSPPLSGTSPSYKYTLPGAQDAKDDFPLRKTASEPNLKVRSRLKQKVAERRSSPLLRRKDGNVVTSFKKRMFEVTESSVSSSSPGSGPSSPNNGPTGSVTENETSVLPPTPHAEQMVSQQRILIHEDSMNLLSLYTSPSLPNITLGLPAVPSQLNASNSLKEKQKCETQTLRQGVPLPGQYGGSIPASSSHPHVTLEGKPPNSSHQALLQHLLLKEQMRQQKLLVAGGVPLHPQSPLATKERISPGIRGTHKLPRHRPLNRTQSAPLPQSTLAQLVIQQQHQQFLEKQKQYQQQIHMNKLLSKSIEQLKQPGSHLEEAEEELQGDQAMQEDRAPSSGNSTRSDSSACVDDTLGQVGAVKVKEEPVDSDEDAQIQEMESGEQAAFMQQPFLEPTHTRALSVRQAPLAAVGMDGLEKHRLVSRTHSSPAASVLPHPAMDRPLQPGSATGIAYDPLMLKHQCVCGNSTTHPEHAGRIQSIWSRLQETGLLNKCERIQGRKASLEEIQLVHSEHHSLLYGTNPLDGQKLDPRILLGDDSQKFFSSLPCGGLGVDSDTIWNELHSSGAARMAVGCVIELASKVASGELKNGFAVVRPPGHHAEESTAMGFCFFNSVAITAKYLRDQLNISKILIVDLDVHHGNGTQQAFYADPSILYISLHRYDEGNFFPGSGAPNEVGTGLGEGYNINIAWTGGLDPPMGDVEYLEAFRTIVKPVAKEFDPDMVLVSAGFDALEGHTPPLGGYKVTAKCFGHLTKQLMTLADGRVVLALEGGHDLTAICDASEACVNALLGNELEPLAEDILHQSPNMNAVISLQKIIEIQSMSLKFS
Histone deacetylase 1, sequence (Q13547 whole entry): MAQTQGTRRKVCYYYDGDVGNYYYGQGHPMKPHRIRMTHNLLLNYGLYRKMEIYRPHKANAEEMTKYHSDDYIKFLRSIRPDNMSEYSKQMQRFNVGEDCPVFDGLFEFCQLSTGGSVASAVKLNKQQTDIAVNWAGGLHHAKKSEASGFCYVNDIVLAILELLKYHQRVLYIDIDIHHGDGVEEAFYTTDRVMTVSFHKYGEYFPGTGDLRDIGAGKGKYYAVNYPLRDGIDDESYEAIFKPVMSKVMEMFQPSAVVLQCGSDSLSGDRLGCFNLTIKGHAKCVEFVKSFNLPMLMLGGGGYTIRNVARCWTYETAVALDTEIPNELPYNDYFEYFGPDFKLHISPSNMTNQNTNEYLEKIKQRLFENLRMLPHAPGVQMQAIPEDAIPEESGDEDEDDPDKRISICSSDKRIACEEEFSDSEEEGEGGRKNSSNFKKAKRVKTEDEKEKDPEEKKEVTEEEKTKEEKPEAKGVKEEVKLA
Histone deacetylase 3, sequence (O15379 whole entry): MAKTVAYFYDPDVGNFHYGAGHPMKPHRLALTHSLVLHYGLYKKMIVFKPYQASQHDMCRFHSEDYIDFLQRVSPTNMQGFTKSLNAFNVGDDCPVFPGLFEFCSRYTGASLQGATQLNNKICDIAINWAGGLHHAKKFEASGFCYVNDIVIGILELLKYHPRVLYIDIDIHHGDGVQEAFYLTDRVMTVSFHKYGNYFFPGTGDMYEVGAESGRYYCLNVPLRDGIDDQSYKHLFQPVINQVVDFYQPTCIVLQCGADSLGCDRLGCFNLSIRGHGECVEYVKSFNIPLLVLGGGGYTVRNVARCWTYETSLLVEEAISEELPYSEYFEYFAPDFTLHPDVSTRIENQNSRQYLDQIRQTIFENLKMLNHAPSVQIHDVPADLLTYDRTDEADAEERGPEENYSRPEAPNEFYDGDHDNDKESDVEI
Histone deacetylase 5, sequence (Q9UQL6 whole entry): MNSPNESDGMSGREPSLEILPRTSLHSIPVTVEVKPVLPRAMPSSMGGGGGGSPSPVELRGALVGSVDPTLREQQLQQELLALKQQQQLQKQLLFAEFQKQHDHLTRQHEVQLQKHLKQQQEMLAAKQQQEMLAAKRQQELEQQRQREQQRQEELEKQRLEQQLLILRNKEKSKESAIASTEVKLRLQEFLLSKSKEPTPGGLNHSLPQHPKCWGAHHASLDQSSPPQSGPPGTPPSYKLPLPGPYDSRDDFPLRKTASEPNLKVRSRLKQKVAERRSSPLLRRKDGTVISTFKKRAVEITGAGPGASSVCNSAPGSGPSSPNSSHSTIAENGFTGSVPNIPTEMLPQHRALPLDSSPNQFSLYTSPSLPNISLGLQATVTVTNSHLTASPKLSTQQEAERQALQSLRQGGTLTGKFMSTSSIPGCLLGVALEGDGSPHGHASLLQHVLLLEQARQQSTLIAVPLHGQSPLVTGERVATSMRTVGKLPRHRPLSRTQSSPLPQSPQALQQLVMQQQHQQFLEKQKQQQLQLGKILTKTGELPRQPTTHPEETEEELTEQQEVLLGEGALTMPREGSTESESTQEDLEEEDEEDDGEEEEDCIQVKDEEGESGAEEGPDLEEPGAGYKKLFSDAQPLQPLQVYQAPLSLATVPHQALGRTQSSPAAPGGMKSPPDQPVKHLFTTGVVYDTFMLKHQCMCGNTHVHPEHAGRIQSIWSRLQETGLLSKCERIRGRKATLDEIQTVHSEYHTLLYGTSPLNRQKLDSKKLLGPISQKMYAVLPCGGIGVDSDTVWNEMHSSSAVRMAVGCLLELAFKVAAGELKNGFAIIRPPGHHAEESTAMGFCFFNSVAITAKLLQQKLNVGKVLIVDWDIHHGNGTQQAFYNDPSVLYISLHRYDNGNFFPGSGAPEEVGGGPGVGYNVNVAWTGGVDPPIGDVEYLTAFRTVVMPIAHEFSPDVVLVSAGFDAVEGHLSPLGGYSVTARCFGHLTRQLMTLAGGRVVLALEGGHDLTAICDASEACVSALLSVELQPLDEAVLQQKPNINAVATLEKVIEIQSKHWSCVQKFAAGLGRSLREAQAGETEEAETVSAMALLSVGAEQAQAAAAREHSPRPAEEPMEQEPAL

Row | Compound | IC50 [1] [µM] | IC50 [2] [µM] | IC50 [3] [µM] | IC50 [4] [µM] | IC50 [5] [µM] | IC50 [6] [µM] | IC50 [7] [µM] | IC50 [8] [µM] | Activity [9] [%]
1 | COc1ccc(-c2ccc(/C=C/C=C/C(=O)NO)cc2)cc1 | 2.4 | > 100 | > 100 | > 100 | 3.26 | 1.56 | > 100 | > 100 | 91
2 | COc1ccc(-c2ccc(/C=C/C=C/C(=O)NO)cc2)cc1C12CC3CC(CC(C3)C1)C2 | 1.8 | 60.1 | > 100 | > 100 | 16.7 | 30.6 | > 100 | 38.1 | 52
